Results reported in publication PMC8796305 (ACS Central Science, 2022).

Test: Human plasma stability assay
Assay type: in vitro ADME
Conditions: 37 °C
Procedure, shortened: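 Lyophilised human plasma reconstituted in sterile water, stored in aliquots at −80 °C, and thawed at room temperature (three aliquots per compound). Each aliquot spiked with test compound from a 2 mM DMSO stock; Angiotensin I as positive control. Incubated at 37 °C. Samples taken at […], quenched with water/acetonitrile, centrifuged (17 000g, 4 °C, 1 h), and supernatants concentrated.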

Substance: Angiotensin I (DRVYIHPFHL; Angiotensin-1; UniProt P01019 25-34, looked up)
- Time to complete degradation in human plasma: ≤ 4 h
